Experimental data from ChEMBL document CHEMBL4028861, “Selective Nonsteroidal Glucocorticoid Receptor Modulators for the Inhaled Treatment of Pulmonary Diseases” (J Med Chem, 2017).
≈ marks a conversion by molar mass, not a printed value. Values belong to the molecule of their own block, whether it stands above or below them.

Experiments:
[1] = Intrinsic clearance in human hepatocytes assessed per million cells; type: ADME, cell-based, Hepatocyte; details: read-out: CLH
[2] = Lipophilicity, log D of the compound by chromatography; type: physicochemical
[3] = Solubility of the compound in phosphate buffer at pH 7.4 using liquid sample at 20 degreeC; type: physicochemical
Outline: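 Solubility measured in 0.1 M phosphate buffer at pH 7.4 and 20 °C, starting from a 10 mM DMSO stock solution.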

[4] = Solubility of the compound in phosphate buffer at pH 7.4 using solid sample at 23 degreeC; type: physicochemical
Outline: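 Solubility measured in 0.1 M phosphate buffer at pH 7.4 and 23 °C, starting from crystalline solid.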

[5] = Intrinsic clearance in Wistar Han rat hepatocytes assessed per 10^6 cells; type: ADME, cell-based, Hepatocyte; details: read-out: CLH
[6] = Clearance in Wistar Han rat at 1 umol/kg, iv administered as bolus dose by LC-MS/MS analysis; type: ADME, organism-based; details: in vivo
[7] = Volume of distribution at steady state in Wistar Han rat at 1 umol/kg, iv administered as bolus dose by LC-MS/MS analysis; type: ADME, organism-based; details: in vivo, read-out: Vdss
[8] = Terminal half life in Wistar Han rat 1 umol/kg, iv administered as bolus dose by LC-MS/MS analysis; type: ADME, organism-based; details: in vivo, read-out: beta t1/2 (converted)
[9] = Oral bioavailability in Wistar Han rat administered via gavage by LC-MS/MS analysis; type: ADME, organism-based; details: in vivo
[10] = Thermodynamic solubility of the compound in human intestinal fluid; type: physicochemical; details: read-out: Therm_solubility
[11] = test system: Lung; assay: Drug uptake in Wistar Han rat lung at 0.1 umol/kg, administered as dry powder inhalation after 4 hrs by LC-MS/MS analysis; type: ADME; details: in vivo, inhaled_or_intranasal
[12] = test system: Lung; assay: Drug uptake in Wistar Han rat lung at 0.1 umol/kg, administered as dry powder inhalation after 24 hrs by LC-MS/MS analysis; type: ADME, tissue-based; details: in vivo, inhaled_or_intranasal
[13] = AUC (0 to infinity) in Wistar Han rat lung at 0.1 umol/kg, administered as dry powder inhalation by LC-MS/MS analysis; type: ADME; set-up: dose 0.1 umol/kg, route respiratory (INHALATION), time infinity; details: inhaled or intranasal
[14] = Apparent terminal half life in Wistar Han rat lung at 0.1 umol/kg, administered as dry powder inhalation by LC-MS/MS analysis; type: ADME; details: inhaled or intranasal, read-out: betat1/2(app) (converted)
[15] = Mean residence time in Wistar Han rat lung at 0.1 umol/kg, administered as dry powder inhalation by LC-MS/MS analysis; type: ADME, tissue-based; details: inhaled or intranasal
[16] = Cmax in Wistar Han rat plasma at 0.1 umol/kg, administered as dry powder inhalation by LC-MS/MS analysis; type: ADME; set-up: dose 0.1 umol/kg, route respiratory (INHALATION); details: inhaled or intranasal
[17] = test system: Rattus norvegicus; assay: Toxicity in inhaled CRL:CD Sprague Dawley rat model of sephadex induced lung edema assessed as induction of thymic involution administered once per day for 3 days; details: in vivo, inhaled_or_intranasal, 72 h
Outline: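 Thymic involution scored in the same Sephadex-challenged rats dosed by inhalation, as a sensitive marker of systemic GR agonism.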

[18] = Drug degradation in human hepatocytes at 10 uM up to 120 mins by LC-MS/MS analysis; type: ADME, cell-based, Hepatocyte; details: 2 h
[19] = Drug degradation in rat hepatocytes at 10 uM up to 120 mins by LC-MS/MS analysis; type: ADME, cell-based, Hepatocyte; details: 2 h
[20] = Drug degradation in dog hepatocytes at 10 uM up to 120 mins by LC-MS/MS analysis; type: ADME, cell-based, Canis lupus familiaris, Hepatocyte; details: 2 h
[21] = Drug degradation in human hepatocytes assessed as 5-hydroxy-indazole formation at 10 uM up to 120 mins by LC-MS/MS analysis; type: ADME, cell-based, Hepatocyte; details: 2 h
[22] = Drug degradation in rat hepatocytes assessed as 5-hydroxy-indazole formation at 10 uM up to 120 mins by LC-MS/MS analysis; type: ADME, cell-based, Hepatocyte; details: 2 h
[23] = Drug degradation in dog hepatocytes assessed as 5-hydroxy-indazole formation at 10 uM up to 120 mins by LC-MS/MS analysis; type: ADME, cell-based, Canis lupus familiaris, Hepatocyte; details: 2 h

hepatocyte CLint [1]: 17 µL/min/1e6 cells | chromatographic logD [2]: 3.6 | solubility [3]: 0.16 µM (≈ 0.0993 µg/mL) | solubility thermodynamic [4]: 0.22 µM (≈ 0.137 µg/mL)
SMILES: C[C@H](NC(=O)C(C)(F)F)[C@H](Oc1ccc2c(cnn2-c2cccc(C(=O)N[C@@H]3CCOC3=O)c2)c1)c1ccc2c(c1)OCCO2

chromatographic logD [2]: 5.7
SMILES: C[C@H](NC(=O)C(F)(F)F)[C@H](Oc1ccc2c(cnn2-c2ccc(F)cc2)c1)c1ccc2c(c1)OCCO2

hepatocyte CLint [1]: 30 µL/min/1e6 cells | chromatographic logD [2]: 3.7 | solubility [3]: 1.3 µM (≈ 0.789 µg/mL) | solubility thermodynamic [4]: 0.09 µM (≈ 0.0546 µg/mL)
SMILES: C[C@H](NC(=O)C(C)(F)F)[C@H](Oc1ccc2c(cnn2-c2cccc(C(=O)N[C@H]3CCOC3)c2)c1)c1ccc2c(c1)OCCO2

hepatocyte CLint [1]: 29 µL/min/1e6 cells | chromatographic logD [2]: 3.7 | solubility [3]: < 0.1 µM | solubility thermodynamic [4]: 0.02 µM (≈ 0.0121 µg/mL) | hepatocyte CLint [5]: 34 µL/min/1e6 cells | clearance [6]: 30 mL/min/kg | Vd [7]: 0.16 L/kg | half-life [8]: 0.1 h | bioavailability [9]: < 0.1% | solubility thermodynamic [10]: 0.6 µM (≈ 0.364 µg/mL) | Drug uptake [11]: 73 %ID | Drug uptake [12]: 32 %ID | AUC(0-inf) [13]: 740 µM·h | half-life [14]: 17 h | MRT [15]: 23 h | Cmax [16]: 7.4 nM
SMILES: C[C@H](NC(=O)C(C)(F)F)[C@H](Oc1ccc2c(cnn2-c2cccc(C(=O)N[C@@H]3CCOC3)c2)c1)c1ccc2c(c1)OCCO2 [VELSECORAT]
ED25 [17]: 0.04 mg/kg

hepatocyte CLint [1]: 22 µL/min/1e6 cells | chromatographic logD [2]: 3.6 | solubility [3]: < 0.01 µM | solubility thermodynamic [4]: < 0.1 µM | hepatocyte CLint [5]: 31 µL/min/1e6 cells | Vd [7]: 2.8 L/kg | half-life [8]: 0.3 h | bioavailability [9]: < 0.1% | solubility thermodynamic [10]: 0.3 µM (≈ 0.196 µg/mL) | Drug uptake [11]: 93 %ID | Drug uptake [12]: 91 %ID | AUC(0-inf) [13]: 5200 µM·h | half-life [14]: 179 h | MRT [15]: 210 h | Cmax [16]: 4.9 nM
SMILES: C[C@H](NC(=O)C(C)(F)F)[C@H](Oc1ccc2c(cnn2-c2cccc(C(=O)N[C@@H]3CCS(=O)(=O)C3)c2)c1)c1ccc2c(c1)OCCO2
ED25 [17]: > 0.13 mg/kg

chromatographic logD [2]: 3.9 | solubility [3]: 2 µM (≈ 1.13 µg/mL) | solubility thermodynamic [4]: 0.12 µM (≈ 0.0675 µg/mL)
SMILES: C[C@H](NC(=O)C(C)(F)F)[C@H](Oc1ccc2c(cnn2-c2cccc(C(=O)N[C@@H]3CCOC3=O)c2)c1)c1ccccc1

chromatographic logD [2]: 3.3 | solubility [3]: 85 µM (≈ 48.9 µg/mL)
SMILES: C[C@H](NC(=O)C(C)(F)F)[C@H](Oc1ccc2c(cnn2-c2cccc(C(=O)N3CCC[C@H]3C(N)=O)c2)c1)c1ccccc1

Drug degradation [18]: Metabolite_Detected | Drug degradation [19]: Metabolite_Detected | Drug degradation [20]: Metabolite_Detected | Drug metabolism [21]: Metabolite_Detected | Drug metabolism [22]: Metabolite_Detected | Drug metabolism [23]: Metabolite_Detected
SMILES: C[C@H](NC(=O)C(C)(F)F)[C@H](Oc1ccc2c(cnn2-c2cccc([14C](=O)N[C@@H]3CCOC3)c2)c1)c1ccc2c(c1)OCCO2

hepatocyte CLint [1]: 33 µL/min/1e6 cells | chromatographic logD [2]: 5
SMILES: C[C@H](NC(=O)C(F)(F)F)[C@H](Oc1ccc2c(cnn2-c2ccc(F)cc2)c1)c1cccc(O)c1

hepatocyte CLint [1]: < 2.7 µL/min/1e6 cells
SMILES: C[C@H](NC(=O)C(F)(F)F)[C@H](Oc1ccc2c(cnn2-c2ccc(F)cc2)c1)c1cccc(OS(=O)(=O)O)c1

hepatocyte CLint [1]: 33 µL/min/1e6 cells | chromatographic logD [2]: 4.9 | hepatocyte CLint [5]: 28 µL/min/1e6 cells | clearance [6]: 103 mL/min/kg | Vd [7]: 31 L/kg | half-life [8]: 3.3 h | bioavailability [9]: < 0.1% | solubility thermodynamic [10]: 0.62 µM (≈ 0.31 µg/mL) | Drug uptake [11]: 43 %ID | Drug uptake [12]: 1.9 %ID | AUC(0-inf) [13]: 200 µM·h | half-life [14]: 4.5 h | MRT [15]: 6.5 h | Cmax [16]: 24 nM
SMILES: CCC(=O)O[C@]1(C(=O)SCF)[C@H](C)C[C@H]2[C@@H]3C[C@H](F)C4=CC(=O)C=C[C@]4(C)[C@@]3(F)[C@@H](O)C[C@@]21C [FLUTICASONE PROPIONATE]
ED25 [17]: 0.0039 mg/kg

hepatocyte CLint [1]: 15 µL/min/1e6 cells | chromatographic logD [2]: 5.4
SMILES: C[C@H](NC(=O)C(C)(F)F)[C@H](Oc1ccc2c(cnn2-c2ccc(F)cc2)c1)c1ccc2c(c1)OCOC2

hepatocyte CLint [1]: 9.7 µL/min/1e6 cells | chromatographic logD [2]: 2.9 | solubility [3]: 19 µM (≈ 12 µg/mL)
SMILES: C[C@H](NC(=O)C(C)(F)F)[C@H](Oc1ccc2c(cnn2-c2cccc(C(=O)N3CCC[C@@H]3C(N)=O)c2)c1)c1ccc2c(c1)OCOC2
